# Compounds with a hit are over-represented: about 1.4% of the library has one in this group of screens.
# Arr AP2 block = human beta-arrestin and AP2 interaction inhibition; inhibition, % at 10 µM; 340,000 tested, 0.31% active; FITC-arrestin peptide / GST-AP2 beads, flow cytometry; AP2 beta2 appendage carries R879A mutation;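 active = inhibition above a set limit, near 3 SD of compounds lacking own fluorescence, cut at about 54% in these data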;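 note: plate controls were DMSO wells for no effect and 5 µM unlabelled arrestin peptide for full effect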
#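 System: GST-tagged AP2 beta2-adaptin appendage (R879A) on 4 µm glutathione beads / Reagent: FITC-arrestin peptide, 50 nM / Detection: HyperCyt-sampled flow cytometry, FL1 channel, ex 488/em 535 nm / Timing: 12 min plus 1 h, RT / Buffer or medium: PBS plus Tween 20 (0.05%) and BSA (0.1%)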
# CAL PDZ FP-1 = blocks peptide binding to human CAL PDZ domain; Q9HD26; purified CAL PDZ, TMR-peptide fluorescence polarization, 1 h; inhibition, % at 20 µM; 330,000 tested, 0.02% active;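 active = highest replicate inhibition of at least 40%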;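 note: plate controls were DMSO neutral control wells for no effect and unlabeled competitor peptide control wells for full effect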
#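 Read-out basis: mP drop reported as inhibition | Assay system: Tagged CAL PDZ protein CerCALP, purified | Benchmarks: Unlabelled peptide for full inhibition, DMSO wells as neutral | Schedule: 1 h incubation at room temperature before polarization reading | Buffer or medium: Sodium phosphate/NaCl buffer pH 7.4 with TCEP, IgG, Thesit | Doses: Single point, 20 µM | Measured by: Fluorescence polarization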
# CAL PDZ FP-2 = blocks peptide binding to the human CAL PDZ domain | Q9HD26 | 300,000 tested, 0.92% active | purified CAL PDZ, TMR-peptide fluorescence polarization, 1 h | inhibition, % at 24.9 µM;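 active = mean inhibition of at least 30% with at least half of replicates also reaching 30%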;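 note: 0% = DMSO neutral control and 100% = excess unlabeled competitor peptide PRC23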
# Tn6 DDE FP = inhibitors of Tn6 peptide binding to human fibrin DD(E); inhibition, % at 8.3 µM; 370,000 tested, 0.21% active; AID 720509; Fibrin DD(E) TRITC-Tn6 fluorescence polarization displacement; P02675;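 active = inhibition above a per-campaign cutoff: mean of compounds within control limits plus 3 SD, cut at about 15% in these data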;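 note: 0% = median of all compound wells on the plate and 100% = blocking peptide control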
# Target sequence (P02675 whole entry, looked up): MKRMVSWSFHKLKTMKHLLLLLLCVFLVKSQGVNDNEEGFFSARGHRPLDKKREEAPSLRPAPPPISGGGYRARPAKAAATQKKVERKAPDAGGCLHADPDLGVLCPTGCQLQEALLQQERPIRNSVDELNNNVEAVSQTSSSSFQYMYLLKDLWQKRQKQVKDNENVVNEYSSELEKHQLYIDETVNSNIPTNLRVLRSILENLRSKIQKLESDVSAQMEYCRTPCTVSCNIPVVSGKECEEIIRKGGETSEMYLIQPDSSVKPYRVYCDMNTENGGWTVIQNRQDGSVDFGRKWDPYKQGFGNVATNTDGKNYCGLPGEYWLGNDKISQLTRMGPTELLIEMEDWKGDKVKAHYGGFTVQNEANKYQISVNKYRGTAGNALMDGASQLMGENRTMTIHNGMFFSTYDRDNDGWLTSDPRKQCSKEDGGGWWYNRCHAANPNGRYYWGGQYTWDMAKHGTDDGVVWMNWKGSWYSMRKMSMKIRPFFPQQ
# Tn7 DDE FP = disrupts Tn7 cyclic peptide binding to fibrin D-Dimer-E complex | FP displacement of FITC-Tn7 peptide from fibrin DD(E); 0% = median of compound wells per plate | inhibition, % at 8.3 µM | 370,000 tested, 0.13% active;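 active = inhibition above the mean of compounds falling within the control limits plus 3 SD of them, cut at about 14% in these data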;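 note: 0% = plate median of compound wells and 100% = 10 µM Aha-Tn7 peptide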
#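 assay system = human clot-derived fibrin DD(E) complex | quantity = Fibrin-DD(E) at 2 µM final | timing = 10 min preincubation, 3 h with tracer, room temperature | signal = fluorescence polarization | measure = percent inhibition | benchmarks = high control wells with 10 µM unlabelled Aha-Tn7 peptide (full inhibition) | replicates = singlicate testing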
# Arr AP2 CP1 = blocks beta-arrestin peptide binding to human AP2 | inhibition, % at 10 µM | shares compounds with Arr AP2 block | GST-AP2 beads, FITC arrestin peptide binding, flow cytometry; GST-fused beta2-adaptin appendage, R879A mutant | 1,300 tested, 2% active;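 active = inhibition above a set limit, roughly 3 SD of non-fluorescent compound noise, cut at about 38% in these data; inactive = inhibition at or below that limit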;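 note: loss of bead fluorescence from 50 nM FITC arrestin peptide bound to appendage; 0% = negative control wells and 100% = excess unlabelled arrestin peptide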
# GST-FITC bead = GST-GSH bead binding interference, counter-screen; shares compounds with Arr AP2 block; GST-fluorescein binding to GSH beads, fluorescence; inhibition, % at 10 µM; 1,300 tested, 2% active; AID 588338;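 active = inhibition above 50%, about 3 SD of the inhibition seen with non-fluorescent compounds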;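 note: fluorescein maleimide labelled GST captured on 4 micron glutathione beads; higher means more loss of bead fluorescence from quenching or blocked binding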
# Numbers without * were called inactive; x = not tested or not shown.
SMILES,Arr AP2 block,CAL PDZ FP-1,CAL PDZ FP-2,Tn6 DDE FP,Tn7 DDE FP,Arr AP2 CP1,GST-FITC bead
COC(=O)CSc1nc(N)nc(C)c1Br,56.0*,-0.2,0.0,5.0,-4.1,-13.0,-3.0
CCOC(=O)C1CCN(c2cc3c(cc2NC(=O)c2ccccc2OCC)n(C)c(=O)n3C)CC1,10.3,-0.4,-3.5,1.5,-5.4,6.1,-3.6
CSc1ccc(C=NNC(=O)c2cc(-c3ccc(Cl)cc3)n[nH]2)cc1,x,x,x,8.1,1.2,x,x
CC(=NNC(=O)CSc1nnc(-c2ccccc2)n1-c1ccccc1)c1cccc([N+](=O)[O-])c1,x,x,x,0.9,-8.4,x,x
COc1ccc(N2CCN(C(=S)Nc3cc(C)cc(C)c3)CC2)cc1,-7.8,-2.0,-0.2,7.4,4.4,x,x
COc1cc(/C=C2/C(=O)N=C(N)N2C)cc(OC)c1OC,84.1*,0.0,-2.7,x,x,10.6,4.0
O=C(NNc1cccc(Cl)n1)c1ccccc1CC[N+](=O)[O-],55.1*,-1.3,-0.4,-0.2,6.8,4.1,-6.6
Cc1ccc(-c2nnc(SCC(=O)NNC(=S)Nc3ccccc3)n2C2CCCCC2)cc1,x,x,x,-2.3,6.2,x,x
CCOC(=O)C1=C(COC(=O)COc2ccccc2C(C)C)NC(=O)NC1C (stereo not given),60.7*,-2.1,3.4,2.6,-2.0,12.4,1.2
CCOC(=O)C1=C(COC(=O)Cc2ccccc2F)NC(=O)NC1C (stereo not given),15.8,-2.3,-0.8,-7.7,-1.7,-5.0,-9.7
CCCCNC(=O)NS(=O)(=O)c1ccc(NC(=O)CSc2ncnc3scc(-c4ccc(C)cc4)c23)cc1,x,x,x,-2.6,-2.1,x,x
CN1CCN(S(=O)(=O)c2ccc(Cl)c(C(F)(F)F)c2)CC1,-6.5,-0.4,-10.0,-0.4,-2.8,x,x
C/C(=N\NC(N)=O)c1ccccc1,-12.5,-2.7,-2.1,1.6,1.2,x,x
Cc1ccc(-n2nc3cc(C)c(N)cc3n2)cc1,35.0,-1.3,-0.9,-5.4,0.3,x,x
COC(=O)[C@]12C[C@H](CC(=O)NCCC(C)C)C(=O)N(Cc3cccc4ccccc34)C1=C[C@H](C(C)(C)C)O[C@@H]2C,x,x,x,0.1,-0.7,x,x
COc1cc(/C=C/C(=O)OCC(=O)Nc2ccc(S(=O)(=O)N3CCCC3)cc2)ccc1O,11.3,-1.6,-2.1,1.5,8.6,x,x
CCOC(=O)N1CCN(C(=O)/C(=C/c2cccs2)NC(=O)c2ccc(OC)c(OC)c2)CC1,60.0*,-3.0,-4.2,5.0,4.6,-1.7,-13.7
COCC(C)n1c(SCC(=O)NC(=O)Cc2ccccc2)nc2ccccc2c1=O (stereo not given),-4.3,-2.5,-17.8,-0.3,-6.0,x,x
COc1cc(OC)cc(C(=O)O/N=C(\N)c2ccccn2)c1,55.3*,x,x,-10.7,2.4,-4.6,-5.5
CC(C)c1ccc(OCc2ccc(C(=O)N3CCN(c4ccccn4)CC3)cc2)cc1,56.1*,-1.1,-1.9,-11.7,-2.9,11.4,-6.8
Cc1cccc(N2C(=O)c3cccc4c(N)ccc(c34)C2=O)c1,-3.8,0.6,5.3,8.8,11.0,x,x
Nn1c(SCC(=O)Nc2ccc(OCc3ccccc3)cc2)nnc1-c1cc(-c2ccc(Cl)cc2)n[nH]1,x,x,x,0.6,8.0,x,x
CCOC(=O)C1CCN(c2cc3c(cc2NC(=O)c2ccccc2Cl)n(C)c(=O)n3C)CC1,-6.4,-2.5,-1.1,4.9,6.4,-4.1,1.1
COC(=O)c1ccccc1S(=O)(=O)N1CCC(C(=O)NCCC2=CCCCC2)CC1,63.4*,-0.8,-1.8,-3.5,-6.6,-5.3,-1.1
CN1/C(=C/C(=O)c2ccc(Cl)cc2)Sc2cc3c(cc21)OCO3,103.4*,-1.6,-2.9,1.7,-4.5,-0.6,-5.3
SMILES,Arr AP2 block,CAL PDZ FP-1,CAL PDZ FP-2,Tn6 DDE FP,Tn7 DDE FP,Arr AP2 CP1,GST-FITC bead
CCOC(=O)C1=C(COC(=O)CCC(=O)c2ccc(C)cc2)NC(=O)NC1C (stereo not given),-0.5,0.1,1.1,4.2,0.0,-3.6,-12.5
COc1ccc(-c2nn(-c3ccccc3)cc2C(=O)N(C)C)cc1,59.8*,-0.6,-5.0,3.1,-8.8,-8.3,-7.2
O=CN1CCN(C(C(=O)NC2CCCC2)c2cc3c(cc2[N+](=O)[O-])OCO3)CC1 (stereo not given),60.4*,-0.4,2.2,1.9,1.0,14.2,7.6
COC(=O)[C@H](C(C)C)N1Cc2nnn(Cc3ccccc3)c2-c2ccccc2S1(=O)=O,x,x,x,11.5,-6.8,x,x
COc1ccc(C2CC(=O)C(c3ccccc3)=CN2Cc2ccccc2)cc1 (stereo not given),x,x,x,1.1,-5.4,x,x
CCOC(=O)C1=C(COC(=O)/C=C/c2ccccc2F)NC(=O)NC1C (stereo not given),26.9,-0.8,1.5,6.3,-3.4,x,x
Cc1ccc2c(c1)C1CS(=O)(=O)N(C3CCCC3)CN1C2 (stereo not given),x,x,x,-2.5,0.6,x,x
CC(C)c1nc(CNC(=O)CC2C(=O)NCCN2Cc2ccc(F)cc2Cl)cs1 (stereo not given),3.0,-2.4,x,-3.9,3.6,x,x
CCC[C@H]1[C@@H](OC(=O)NCc2ccccc2)CC[C@@]23CCCN2C(=O)CCC[C@@H]13,x,x,x,-2.1,1.5,x,x
CCCCNS(=O)(=O)CC1NCc2cc(F)ccc21 (stereo not given),x,x,x,8.9,-10.4,x,x
COc1ccc(NS(=O)(=O)c2cccc(C(=O)NCC(c3ccco3)N3CCCCC3)c2)cc1 (stereo not given),59.3*,-1.3,-0.8,3.2,-0.8,27.2,-4.1
CCOCC(=O)Nc1ccc2c(c1)N(S(=O)(=O)c1cccs1)CCC2,55.8*,-0.3,5.6,-8.8,-5.3,-1.9,-9.4
CCN(CC)C(=S)NC(=O)c1cc(OC)c(OC)c(OC)c1,56.5*,-0.9,0.8,-2.8,0.6,-13.3,-5.8
COc1ccc(C(c2c(NC(=O)c3ccco3)sc(C)c2C)N2CCOCC2)cc1 (stereo not given),23.0,2.5,4.8,0.2,0.2,x,x
CCOc1ccc(OCCCC(=O)N2CCN(S(=O)(=O)c3ccccc3C#N)CC2)cc1,56.6*,-0.8,x,-13.4,3.5,-13.6,0.3

# Source: PubChem
